From ChEMBL document CHEMBL3124822, “Discovery of a rapidly metabolized, long-acting β(2) adrenergic receptor agonist with a short onset time incorporating a sulfone group suitable for once-daily dosing” (J Med Chem, 2014) come the findings set out here.

In data set [1] the target is Beta-1 adrenergic receptor (Homo sapiens, UniProt P08588). In words: Agonist activity at human beta1 adrenoceptor transfected in CHO cells assessed as cyclic AMP accumulation after 45 mins by fluorescence polarization assay. Type of data set: cell-based.
Beta-1 adrenergic receptor, sequence (P08588 whole entry): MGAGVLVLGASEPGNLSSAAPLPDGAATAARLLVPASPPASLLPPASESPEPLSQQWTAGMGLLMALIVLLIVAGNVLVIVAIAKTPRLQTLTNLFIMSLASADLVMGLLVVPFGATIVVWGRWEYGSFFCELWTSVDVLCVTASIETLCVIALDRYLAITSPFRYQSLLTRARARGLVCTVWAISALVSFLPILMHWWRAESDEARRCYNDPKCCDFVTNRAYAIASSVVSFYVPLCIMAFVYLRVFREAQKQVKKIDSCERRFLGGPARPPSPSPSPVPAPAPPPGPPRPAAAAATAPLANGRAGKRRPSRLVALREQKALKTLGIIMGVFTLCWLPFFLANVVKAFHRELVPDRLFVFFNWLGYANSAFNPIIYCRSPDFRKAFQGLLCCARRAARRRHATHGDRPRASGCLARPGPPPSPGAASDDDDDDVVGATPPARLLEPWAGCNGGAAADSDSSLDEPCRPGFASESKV
Data set [2] has as its target Beta-3 adrenergic receptor (Homo sapiens, UniProt P13945). In words: Agonist activity at human beta3 adrenoceptor transfected in CHO cells assessed as cyclic AMP accumulation after 45 mins by fluorescence polarization assay. The data set is classed as cell-based.
The target in data set [3] is Beta-2 adrenergic receptor (Homo sapiens, UniProt P07550). In words: Agonist activity at human beta2 adrenoceptor transfected in CHO cells assessed as cyclic AMP accumulation after 45 mins by fluorescence polarization assay. Type of data set: functional, cell-based.
Beta-2 adrenergic receptor, sequence (P07550 whole entry): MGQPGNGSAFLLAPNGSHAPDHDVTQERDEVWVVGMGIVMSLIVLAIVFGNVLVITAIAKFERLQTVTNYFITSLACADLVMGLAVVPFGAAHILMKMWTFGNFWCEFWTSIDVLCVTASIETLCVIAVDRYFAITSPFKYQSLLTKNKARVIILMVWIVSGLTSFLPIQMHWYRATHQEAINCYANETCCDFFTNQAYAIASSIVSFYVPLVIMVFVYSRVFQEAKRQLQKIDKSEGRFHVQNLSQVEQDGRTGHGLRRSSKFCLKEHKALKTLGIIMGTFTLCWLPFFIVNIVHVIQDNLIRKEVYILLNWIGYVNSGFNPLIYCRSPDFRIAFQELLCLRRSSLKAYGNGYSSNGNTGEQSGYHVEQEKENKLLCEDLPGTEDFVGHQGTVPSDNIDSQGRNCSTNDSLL
Data set [4] relates to Cavia porcellus. In words: Bronchodilatory activity in guinea pig assessed as duration of action of inhibition of histamine-induced bronchoconstriction at EC90 administered via nebulization 2 mins prior to histamine challenge. Type of data set: functional. In short, it runs like this: (§1)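 Conscious guinea pigs, n = 24 per group, given test agonist as a nebulized solution in dimethylacetamide–saline vehicle (2 min nebulization) before histamine (10 mM, nebulized 1.3 min) in a whole-body plethysmograph. PenH recorded for 15 min as index of airway obstruction. Dose expressed as nebulizer concentration; duration taken as time to 50% recovery.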

Data set [5] relates to Cavia porcellus. In words: Bronchodilatory activity in guinea pig assessed as inhibition of histamine-induced bronchoconstriction administered via nebulization 2 mins prior to histamine challenge. The data set is classed as functional. The procedure, abridged:
as §1

Data set [6] in a line: Solubility of the compound in water. The data set is classed as physicochemical.
Data set [7] has as its system Rattus norvegicus. In words: Toxicity in Sprague-Dawley rat at 181 to 1261 ug/kg/day by 7-day snout-only inhalation assay. Type of data set: organism-based. To be noted: in vivo, inhaled_or_intranasal. In short, it runs like this: (§2)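 Sprague–Dawley male rats exposed snout-only to a dry powder formulation of the 4-biphenylsulfonic acid salt for 7 days at 181, 344, 703 and 1261 (μg/kg)/day (measured aerosol 5.1, 9.8, 19.9, 35.7 μg/L). Assessed clinically, with body weight, hematology, biochemistry and respiratory tract evaluation. Plasma exposure measured on day 7 as ng·h/mL.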

A short description of data set [8]: Stability of the compound in solution state. Type of data set: physicochemical.
Data set [9] concerns Salmonella typhimurium. In words: Genotoxicity in Salmonella typhimurium by Ames assay. Type of data set: toxicity, organism-based. To be noted: salmonella enterica subsp. enterica serovar typhimurium. The procedure, abridged:
(§3)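 Acetate and 4-biphenylsulfonate salts screened in Ames and mouse lymphoma L5178Y assays, with and without a rat liver metabolic activation system.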

A short description of data set [10]: Plasma concentration in Sprague-Dawley rat at 1261 ug/kg/day measured on day 7 by 7-day snout-only inhalation assay. Type of data set: ADME. Conditions: inhaled, 1.261 mg/kg. The procedure, abridged:
as §2

The test system of data set [11] is Rattus norvegicus. The data set can be described thus: Toxicity in Sprague-Dawley rat assessed as minimal irritancy in laryngeal region at 703 to 1261 ug/kg/day by 7-day snout-only inhalation assay. The data set is classed as organism-based. Conditions: in vivo, inhaled_or_intranasal. In short, it runs like this:
as §2

Data set [12] deals with Rattus norvegicus. The data set can be described thus: Toxicity in Sprague-Dawley rat assessed as minimal irritancy in nasal cavity at 703 to 1261 ug/kg/day by 7-day snout-only inhalation assay. Type of data set: organism-based. To be noted: in vivo, inhaled_or_intranasal. In short, it runs like this:
as §2

Data set [13] deals with Salmonella typhimurium. In words: Genotoxicity in Salmonella typhimurium by Ames assay in presence of rat liver metabolic activation system. Type of data set: toxicity, organism-based. To be noted: salmonella enterica subsp. enterica serovar typhimurium. In short, it runs like this:
as §3

Data set [14] in a line: Stability of the compound in solid state. The data set is classed as physicochemical.
The subject of data set [15] is L5178Y. The data set can be described thus: Genotoxicity against mouse L5178Y cells in presence of rat liver metabolic activation system. The data set is classed as toxicity, cell-based. In short, it runs like this: as §3
Data set [16] deals with Rattus norvegicus. The data set can be described thus: Toxicity in Sprague-Dawley rat assessed as body weight change at 181 to 1261 ug/kg/day by 7-day snout-only inhalation assay. The data set is classed as organism-based. To be noted: in vivo, inhaled_or_intranasal. In short, it runs like this:
as §2

Data set [17] relates to Rattus norvegicus. In words: Toxicity in Sprague-Dawley rat assessed as hematology at 181 to 1261 ug/kg/day by 7-day snout-only inhalation assay. Type of data set: organism-based. To be noted: in vivo, inhaled_or_intranasal. In short, it runs like this: as §2
The subject of data set [18] is L5178Y. The data set can be described thus: Genotoxicity against mouse L5178Y cells. Type of data set: toxicity, cell-based. In short, it runs like this: as §3
Data set [19] can be described thus: Oral absorption in Han Wistar rat at 2 mg/kg up to 7 hrs by LC-MS/MS analysis. Type of data set: ADME, organism-based. To be noted: in vivo, read-out: Fa. The arrangement: dose 2 mg/kg. In short, it runs like this: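 Rat oral absorption from hepatic portal vein plasma, corrected for systemic circulation levels, after β-glucuronidase treatment of samples (deconjugated HPV model). Expressed as h·ng/mL.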

Beta-3 adrenergic receptor, sequence (P13945 whole entry): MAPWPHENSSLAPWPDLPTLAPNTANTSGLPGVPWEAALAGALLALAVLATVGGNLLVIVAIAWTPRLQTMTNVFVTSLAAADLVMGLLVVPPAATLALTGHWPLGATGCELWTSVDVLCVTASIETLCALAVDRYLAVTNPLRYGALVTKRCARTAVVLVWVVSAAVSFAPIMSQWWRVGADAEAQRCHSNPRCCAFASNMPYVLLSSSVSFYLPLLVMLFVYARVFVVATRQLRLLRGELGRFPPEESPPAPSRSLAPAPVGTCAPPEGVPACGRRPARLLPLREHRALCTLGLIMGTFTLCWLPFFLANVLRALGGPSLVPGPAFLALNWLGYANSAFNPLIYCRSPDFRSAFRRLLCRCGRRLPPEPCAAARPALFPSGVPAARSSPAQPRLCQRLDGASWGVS

Consider `O=S(=O)(c1cccc(CCCCOCCCCCCNC[C@H](O)c2ccc(O)c(CO)c2)c1)C1CC=CC1`, for which the results for the concentration giving a half-maximal response (EC50) in data set [1], in [2] and in [3] were 0.501 µM, 0.398 µM and 0.001 µM, respectively.
In the case of `CC(=O)O.OCc1cc(C(O)CNCCCCCCOCCCCc2ccccc2)ccc1O` (configuration not stated), the Time in data set [4] is 13 h. The EC90 in data set [5] turned out to be 50 µM.
In the case of `O=S(=O)(O)c1ccc(-c2ccccc2)cc1.O=S(=O)(c1cccc(CCCCOCCCCCCNC[C@H](O)c2ccc(O)c(CO)c2)c1)C1CCCC1`, in data set [6], the solubility was < 0.01 mg/mL. Further, the Activity entry in data set [7], in data set [9], in data set [11], in [12], in data set [13] and in data set [15] was “Non-toxic” in each case. Also, the Activity result in data set [16], in [17] and in data set [18] was “Non-toxic” throughout. The Stability result is reported as “Unstable” in [8] and “Stable” in [14]. The compound also showed an AUC in [10] of 0.146 µg·h/mL.
With `CS(=O)(=O)c1ccc(CCCCOCCCCCCNC[C@H](O)c2ccc(O)c(CO)c2)cc1`, the EC50 in data set [1] is 6.31 µM; in data set [2], 3.98 µM; in data set [3], 0.02 µM.
The matching figures for `Cc1cc(CCCCOCCCCCCNC[C@H](O)c2ccc(O)c(CO)c2)cc(S(=O)(=O)C2CCCC2)c1`: 0.158 µM, 0.316 µM and 0.000501 µM.
On the same counts, the results for `O=S(=O)(c1ccc(CCCCOCCCCCCNC[C@H](O)c2ccc(O)c(CO)c2)cc1)C1CCCC1` are 1 µM, 0.398 µM and 0.0316 µM.
On the same counts, the results for `O=S(=O)(c1cccc(CCCCOCCCCCCNC[C@H](O)c2ccc(O)c(CO)c2)c1)C1CCCCC1` are 0.251 µM, 0.251 µM and 0.00158 µM.
`O=S1(=O)CCc2ccc(CCCCOCCCCCCNC[C@H](O)c3ccc(O)c(CO)c3)cc21`: the 50% effective concentration (EC50) in data set [1] was 2 µM; in data set [2], 2 µM; in [3], 0.00794 µM.
Consider `O=S1(=O)CCCc2ccc(CCCCOCCCCCCNC[C@H](O)c3ccc(O)c(CO)c3)cc21`, for which the EC50 is 2 µM in [1], 2.51 µM in [2] and 0.0398 µM in data set [3].
As for `OCc1cc(C(O)CNCCCCCCOCCCCc2ccccc2)ccc1O` (configuration not stated) [SALMETEROL], in data set [19], the AUC at 7 h is 0.252 µg·h/mL.
